High-throughput results deposited in PubChem by several laboratories.
Shown are actives, neighbours in structure and some others; about 5.7% of the full set was active somewhere.
CSC inhib: blocks cancer stem cells | inhibition, % at 7.5 µM | 300,000 compounds, 1.1% hits | cancer stem cell-like cells viability, luminescence; in the data active = inhibition above about 75%; inconclusive = no clear call, values can overlap the other calls; tested in HMLE shEcad cells
T cruzi inh: T. cruzi replication inhibition | T. cruzi beta-gal in NIH3T3, luminescence, 90 h | AID 1885 | 300,000 compounds, 1.4% hits | inhibition, % (concentration not given with the values);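 active = mean inhibition across valid replicates above about 55%, limit read from the data; inconclusive = mean below that limit but half or more replicates reach it; inactive = mean below it, under half of replicates reach it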;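 also: signal also drops with host cell toxicity which is not excluded here; 0% = plate median of DMSO wells and 100% = zero luminescence signal; higher percent means less beta-gal luminescence so fewer parasites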
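System: NIH/3T3 fibroblasts plus reporter T. cruzi. Medium: DMEM plus 2% FBS. Probe or stimulus: 5000 reporter trypomastigotes per well. Compound: single 50 nL compound addition per well in DMSO. Incubation: co-culture of at least 90 h after 3 h attachment. Detection: GalScreen β-gal luminescence, detergent lysis, 60 min. Evaluation: parasite load inhibition, %.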
Beta apoptosis: beta cell apoptosis inhibition | 300,000 compounds, 0.8% hits | protection from apoptosis, % (concentration not given with the values) | AID 435005 | INS-1E cytokine-induced death, ATP luminescence, 48 h; percent of positive-control rescue, neutral wells zero;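 active = Every replicate reaches about 75%, or at least half do and their mean reaches it too, limit read from the data; inconclusive = At least half of replicates reach the limit but their mean does not; inactive = Under half of replicates reach the limit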;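 also: 0% = cytokine-treated negative control wells and 100% = positive control rescue; higher means more ATP so stronger rescue from cytokine killing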
Calb FLC: affects C. albicans growth with fluconazole; C. albicans CaCi-2 (fluconazole-resistant clinical isolate) + fluconazole, Alamar Blue growth, 48 h; AID 1979; 300,000 compounds, 0.57% hits; growth inhibition, % (no concentration beside the values);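 active = growth inhibition above about 58% in most replicates, limit read from the data, passing the limit was not always enough; inconclusive = exactly half the replicates above a set limit; inactive = most replicates below a set limit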;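 also: all wells also contain fluconazole at 8 µg/ml as a sub-toxic cotreatment; 0% = median of DMSO wells and 100% = median of geldanamycin control wells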
SKKanGAS inh: blocks kanamycin growth of S. pyogenes SKKanGAS strain. inhibition, % at 7.5 µM. 300,000 compounds, 1.3% hits. BacTiter-Glo, 6 h;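 active = mean replicate score, as percent of positive control median, at least 50; inconclusive = mean below 50 but one replicate at or above 50; inactive = mean and every replicate below 50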;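 also: strain carries kanamycin resistance gene driven by streptokinase promoter and grows in 40 µg/ml kanamycin; loss of luminescence reflects streptokinase promoter inhibition or plain growth inhibition; 0% = median of DMSO wells and 100% = positive control at its reference dose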
Mdm2-MdmX inh: disrupts the human Mdm2-MdmX interaction; O15151+Q00987; SaOS-2 split-luciferase Mdm2/MdmX complementation, luminescence; inhibition, % at 8 µM; 330,000 compounds, 3% hits;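 active = inhibition of at least 50% at 8 µM in the primary screen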
Target sequence (O15151 whole entry, looked up): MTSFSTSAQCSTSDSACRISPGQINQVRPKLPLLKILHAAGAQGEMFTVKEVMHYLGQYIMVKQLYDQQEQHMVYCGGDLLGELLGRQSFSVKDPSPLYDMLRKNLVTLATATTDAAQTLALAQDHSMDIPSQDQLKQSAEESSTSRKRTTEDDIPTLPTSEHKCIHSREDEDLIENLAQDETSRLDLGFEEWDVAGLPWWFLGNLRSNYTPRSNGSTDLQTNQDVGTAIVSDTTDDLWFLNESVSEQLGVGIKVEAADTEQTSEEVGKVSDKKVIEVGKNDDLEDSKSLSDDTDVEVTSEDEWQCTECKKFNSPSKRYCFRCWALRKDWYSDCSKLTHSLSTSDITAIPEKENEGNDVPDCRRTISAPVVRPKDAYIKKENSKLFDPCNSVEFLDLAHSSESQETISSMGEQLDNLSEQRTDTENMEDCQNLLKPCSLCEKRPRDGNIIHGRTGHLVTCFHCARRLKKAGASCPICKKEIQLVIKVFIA
Target sequence (Q00987 whole entry, looked up): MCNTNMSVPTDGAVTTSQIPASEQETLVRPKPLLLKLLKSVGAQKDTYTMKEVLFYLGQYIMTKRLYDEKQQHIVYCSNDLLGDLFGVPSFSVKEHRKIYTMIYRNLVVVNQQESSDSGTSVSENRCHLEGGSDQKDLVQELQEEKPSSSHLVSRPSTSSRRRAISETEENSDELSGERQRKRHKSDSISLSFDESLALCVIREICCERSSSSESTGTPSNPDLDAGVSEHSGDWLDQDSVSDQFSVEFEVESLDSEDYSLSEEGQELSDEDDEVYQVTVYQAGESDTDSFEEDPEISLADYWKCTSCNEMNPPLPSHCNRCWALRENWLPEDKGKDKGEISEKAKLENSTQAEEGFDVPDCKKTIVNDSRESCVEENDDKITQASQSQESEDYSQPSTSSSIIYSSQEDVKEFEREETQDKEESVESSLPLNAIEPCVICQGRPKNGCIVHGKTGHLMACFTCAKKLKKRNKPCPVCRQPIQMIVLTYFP
Mdm2 MdmX conf: human Mdm2/MdmX binding inhibition, confirmed | shares compounds with Mdm2-MdmX inh | luminescent assay | inhibition, % at 8 µM | 10,000 compounds, 55% hits; in the data active = inhibition above about 40%
FLuc counter: inhibits full-length luciferase, flagging false Mdm2/MdmX hits; shares compounds with Mdm2-MdmX inh; SaOS-2 full-length luciferase counterscreen, luminescence; inhibition, % at 8 µM; 6,200 compounds, 77% hits; AID 504607;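 active = mean inhibition at 8 µM reaching about 37%, which flags the compound as non-specific, limit read from the data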;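 also: p53-null SaOS-2 cells with luciferase driven by a doxycycline-inducible promoter; compound on cells about two nights before reading with doxycycline added after day one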
* hit, by the source's call; ? = inconclusive; . = no result shown.

SMILES	CSC inhib	T cruzi inh	Beta apoptosis	Calb FLC	SKKanGAS inh	Mdm2-MdmX inh	Mdm2 MdmX conf	FLuc counter
Cc1ccc(NC(=O)CSc2nc3ccccc3c(=O)n2CCCN2CCCCC2)cc1Cl	20.4	56.5*	29.3	-0.7	2.6	99.8*	77.8*	54.7*
O=C(Nc1ccc(N2CCOCC2)c(Cl)c1)c1c(F)c(F)c(F)c(F)c1F	15.2	-1.0	-4.0	32.1	0.6	56.9*	45.6*	45.1*
CCn1c(N2CCN(S(=O)(=O)CC)CC2)nc2ccccc21	-9.3	-8.7	3.9	-18.2	-2.6	24.4	.	.
O=C(Nc1ccc(F)cc1)c1cc(-c2ccccn2)nc2c(Cl)cccc12	-11.3	3.9	10.8	0.6	-3.4	60.0*	46.1*	61.5*
Cc1cccc(NC(=O)CSc2nc3c([nH]c4ccccc43)c(=O)n2C)c1	32.1	-6.6	20.1	-1.6	3.1	65.4*	0.8	.
CC1CCN(CC(O)Cn2c3ccccc3c3ccccc32)CC1 (stereo not drawn)	1.3	-24.0	-0.7	-56.2	-3.4	19.6	.	.
Cc1cc(C)cc(Nc2nc3ccccc3c(=O)[nH]2)c1	-4.3	19.7	-0.5	2.7	-4.8	9.8	.	.
Cc1ccc(CNC(=O)c2ccc(N3CCC4(CC3)CC(c3ccccc3)=NO4)c(N)c2)cc1	16.2	32.6	18.1	1.8	18.1	54.9*	-0.3	.
Cc1ccc(-n2nc3c(=O)n(CC(=O)NCCc4cccs4)nc(C)c3c2C)cc1	1.0	-12.4	0.0	-3.1	0.8	31.6	.	.
COc1ccc(-c2coc3cc4oc(=O)c5ccccc5c4cc23)cc1F	.	11.9	20.4	-0.5	-8.5	75.0*	55.2*	57.9*
COc1ccccc1Cn1c(=S)[nH]c2cc(C(=O)NCc3cccnc3)ccc2c1=O	40.2	2.0	-1.0	-1.3	6.7	-13.7	.	.
Cc1nc(S(=O)(=O)N(C)c2ccccc2)c(C#N)c(C)c1Cl	-11.8	-10.4	-3.7	-12.7	15.2	96.2*	93.4*	57.4*
O=C(Cc1ccccc1)NC(=S)Nc1cc(C(F)(F)F)ccc1Cl	.	15.0	-5.9	-0.3	-5.7	-3.7	.	.
Cc1ccc(NC(=O)Cc2nc(CN(C)CC(=O)Nc3ccc(C)cc3)cs2)cc1	.	.	0.2	.	.	22.1	.	.
Cc1ccc(C(=O)NC(=S)Nc2cc(C(F)(F)F)ccc2Cl)cc1	1.4	-16.2	5.2	-0.8	-8.5	55.1*	-13.9	.
O=C(Cc1ccc(Cl)cc1Cl)OCC(=O)N1CCCCC1	-12.2	-9.9	-6.9	0.7	-1.6	16.8	.	.
Nc1nonc1-n1nnc(C(=O)N/N=C/c2ccc(OCc3ccccc3)cc2)c1CN1CCCCC1	-2.1	-5.8	8.5	-4.5	12.7	-22.0	.	.
CC(=O)c1ccc(NC(=O)Cn2cnc(S(=O)(=O)N3CCc4ccccc43)c2)cc1	-16.1	-1.5	-0.4	5.7	6.5	37.3	.	.
Cc1ccc(-c2nc(-c3cccnc3)no2)cc1	10.4	-7.5	-5.4	1.7	-1.3	-178.3	.	.
Cc1ccc(OCCn2cc(/C(N)=N/O)c3ccccc32)cc1C	-0.9	-1.2	-2.1	23.1	1.2	-15.7	.	.
COc1ccc(-c2nnc(N3CCCCC3)c3ccccc23)cc1	5.2	4.5	6.7	-4.9	-6.6	22.5	.	.
Cc1ccccc1N(Cc1cc(=O)[nH]c2ccccc12)C(=O)C(C)C	-7.0	12.3	-4.6	-5.6	0.5	17.0	.	.
O=C(CSc1nc2ccccc2c(=O)n1CCCN1CCOCC1)Nc1ccc(F)c(Cl)c1	8.2	.	-1.9	.	.	52.4*	19.0	.
Cc1ccc(S(=O)(=O)N2CCN(CC(=O)N/N=C\c3ccc(Cl)c([N+](=O)[O-])c3)CC2)cc1	26.2	-5.8	-6.9	3.3	1.7	63.7*	16.9	.
O=C(CSc1ccc(-c2ccco2)nn1)Nc1ccccc1F	-1.3	-6.8	-8.4	4.0	2.2	6.5	.	.
SMILES	CSC inhib	T cruzi inh	Beta apoptosis	Calb FLC	SKKanGAS inh	Mdm2-MdmX inh	Mdm2 MdmX conf	FLuc counter
Cc1sc2nc(C(C)C)nc(SCC(=O)N3c4ccccc4CC3C)c2c1C (stereo not drawn)	30.9	18.3	-3.4	0.1	32.7	56.0*	26.8	.
CCOc1ccc(-c2c(C(=O)N/N=C(\C)c3cccnc3)nnn2-c2nonc2N)cc1	-12.3	1.9	0.5	1.3	1.0	64.0*	3.8	.
Cc1nnc(N2CCCC(C(=O)Nc3cc(F)ccc3F)C2)c2nn(-c3ccccc3)c(C)c12 (stereo not drawn)	29.8	24.9	10.9	8.5	6.4	96.0*	49.9*	73.1*
Cn1nc(-c2ccc(Cl)cc2)c2cc(C(=O)NC3CC3)sc21	6.0	-5.3	5.5	2.4	-12.5	58.9*	25.2	.
NC(=O)c1c(NC(=O)COC(=O)c2ccc(O)c(Cl)c2)sc2c1CCCC2	-8.9	.	-6.1	.	.	14.8	.	.
COc1ccc(-c2nnc(OC)c3ccccc23)cc1	-8.7	-1.1	-3.3	4.5	-4.2	28.9	.	.
CSc1ncc(Cl)c(C(=O)Nc2ccc(C)c(C)c2)n1	5.9	-8.9	2.4	-0.2	2.6	16.4	.	.
N#Cc1c(-c2ccccc2)c(C#N)c2nc3ccccc3n2c1N	4.5	0.2	49.3	0.8	13.1	54.7*	47.9*	48.2*
C=CCn1c(NCc2ccccc2)nc2ccccc21	-11.8	-5.0	-7.2	36.2	-2.9	-2.9	.	.
CC(=O)N/C(=C\c1ccccc1)C(=O)OCC(=O)Nc1cc(S(=O)(=O)N(C)C)ccc1Cl	.	.	.	.	.	-2.0	.	.
CCCCCCC(NC(=O)c1ccc(C)cc1)C(=O)O (stereo not drawn)	.	.	.	.	.	-14.4	.	.
COC(=O)c1ccc(Sc2nnnn2-c2ccccc2)c([N+](=O)[O-])c1	4.0	1.4	-26.6	-4.6	0.3	68.0*	49.3*	23.0
COc1ccc2nc(NC(C)=O)sc2c1	13.6	-6.2	1.8	-4.3	8.2	-67.5	.	.
Cc1ccccc1-c1nnc(SCC(=O)NC2CCCC2)n1C	0.3	2.1	3.7	-1.4	-5.3	16.5	.	.
CCCCN(CC)CCNC(=O)c1cc2c(-c3ccc(Cl)cc3)nn(C)c2s1	112.1*	57.1*	20.3	-5.3	-1.9	57.7*	32.9	31.2
C=CCn1c(N)c(C(=O)Nc2cccc(C)c2)c2nc3ccccc3nc21	25.0	46.5	-1.5	14.3	51.1*	67.2*	20.6	.
CCn1cc([N+](=O)[O-])c(C(=O)N2N=C(c3cccc4ccccc34)CC2c2ccccc2O)n1 (stereo not drawn)	3.8	28.7	1.3	-7.0	38.7	51.9*	41.2*	74.9*
COc1ccc(OC)c2sc(NC(=O)CCS(=O)(=O)c3ccccc3)nc12	109.4*	-60.7	25.2	-1.7	-11.0	98.1*	76.7*	23.8
O=[N+]([O-])c1cc(Cl)cc(/C=N\Nc2ccccn2)c1O	112.0*	56.7*	108.9*	-0.8	102.4*	69.6*	77.1*	55.0*
